This data set can be described thus: Toxicity liver stage against HepG2, at 10uM. Format: cell-based. Also on record: test concentration 10 uM, cell line HepG2-A16-CD81EGFP. The conditions noted are these: human, HepG2-A16-CD81EGFP cells; read-out: INHIBITION
In a few lines:
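Uninfected HepG2-A16-CD81EGFP cells, 3 × 10^3 per well, 1536-well, plated on prespotted compound at 10 μM final, parasite-free screening media added to match infected plates; puromycin 10 μM positive, DMSO 0.5% negative; run in parallel with 48 h PbLuc assay at 37 °C, 5% CO2; viability by CellTiter-Glo luminescence, normalized to controls.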
Consider `CN(C)C(=O)Cn1cc(C(=O)NCCc2ccc(C(F)(F)F)cc2)nn1`, for which the cytotoxicity at 10 µM is -15.6%.

`COCC(=O)Nc1ccc([C@@H](O)[C@H]2COCC(=O)N2CC(C)C)cc1`: the cytotoxicity at 10 µM came to 17.6%.

On to `COCC(=O)N1CCN(C(=O)c2cccs2)[C@@H](C(=O)OC)C1`, for which the cytotoxicity at 10 µM is -8.64%.

Take `O=C(C1CC1)N1CC[C@H](c2nnc(-c3ccccc3F)o2)C1`: the cytotoxicity at 10 µM is 0.705%.

As for `CCOC(=O)C1CCN(C(=O)c2cnn(-c3ccc(C)cc3)c2N)CC1`, the cytotoxicity at 10 µM was determined as 1.84%.

Take `CC(C)NC(=O)Cn1ccc2c(Cl)cccc21`: the cytotoxicity at 10 µM was 7.46%.

Turning to `CN(C)CC1CSCCCN1C(=O)c1ccsc1` (configuration not stated), the cytotoxicity at 10 µM was 5.09%.

With `O=C(CC(F)(F)F)N1C[C@H]2CN(CC3CC3)C(=O)[C@H]2C1`, the cytotoxicity at 10 µM was determined as 0.493%.

Take `O=C(NCC1CC1)C1CCC2(CCN(C(=O)c3ccco3)CC2)O1` (configuration not stated): the cytotoxicity at 10 µM worked out at 5.91%.

`Cn1cc(-c2cnc3n2CCC32CCN(S(C)(=O)=O)CC2)cn1`: the cytotoxicity at 10 µM was -127%.

Regarding `c1coc(CN2CCc3onc(Cn4ccnc4)c3C2)c1`, the cytotoxicity at 10 µM came to 7.52%.

As to `COC(=O)CCC(=O)N1CCC2(CN(Cc3ccc(Cl)cc3)C2)C1`, the cytotoxicity at 10 µM came to 5.7%.

As to `O=c1[nH]c2nc(NCC3CCCO3)ncc2c(=O)n1-c1cccc(F)c1` (configuration not stated), the cytotoxicity at 10 µM was -9.24%.

As to `CNC(=O)CS(=O)(=O)C1CCN(S(=O)(=O)c2ccccc2Br)CC1`, the cytotoxicity at 10 µM is -18.3%.

On to `CCN1C[C@H]2CCN(C(C)=O)CC[C@H]2S1(=O)=O`, for which the cytotoxicity at 10 µM is 0.0452%.

`O=C(COc1ccccc1)N1CCC[C@]2(C[C@H](OCC3CC3)CO2)C1`: the cytotoxicity at 10 µM is 8.68%.

`COCc1cccc(S(=O)(=O)NCc2cnn(C)c2C)c1`: the cytotoxicity at 10 µM was -4.02%.

Turning to `Cc1nc(N2CCOCC2)ncc1-c1cc(O)nc(N2CCCC2)n1`, the cytotoxicity at 10 µM worked out at 7.63%.

Turning to `CC(SCCNS(=O)(=O)c1cnn(C)c1)c1cccs1` (configuration not stated), the cytotoxicity at 10 µM was 12.9%.

`CCc1nc2n(n1)CC(Nc1nc(C)cc(N(C)C)n1)CC2` (configuration not stated): the cytotoxicity at 10 µM is 5.02%.

In the case of `CCn1cc(S(=O)(=O)Nc2ccc3[nH]c(C4CCC4)nc3c2)cn1`, the cytotoxicity at 10 µM came out at 1.45%.

Turning to `CC(=O)NCC(=O)N(CCc1ccccc1)C1CCOC1` (configuration not stated), the cytotoxicity at 10 µM amounted to 3.02%.

Regarding `Brc1ccc(CN2CCC(NCc3ncc[nH]3)CC2)cc1`, the cytotoxicity at 10 µM was found to be 14.8%.

Take `NC(=O)[C@@H]1Cc2ccccc2CN1CCC(=O)N1CCOCC1`: the cytotoxicity at 10 µM was -5.82%.

For `Cc1noc(C)c1CC(=O)NCCc1cccs1`, the cytotoxicity at 10 µM was -0.651%.

On to `CCN(CC)C(=O)Nc1ccc(N2CCSCC2)cc1C`, for which the cytotoxicity at 10 µM is -8.44%.

In the case of `CCNC(=O)CNS(=O)(=O)Cc1cc(-c2ccccc2)no1`, the cytotoxicity at 10 µM is -6.71%.

Turning to `CC1CN(S(=O)(=O)c2ccc(F)cc2F)c2cccnc2O1` (configuration not stated), the cytotoxicity at 10 µM is 2.02%.

In the case of `CCc1ccc(C(C)NC(=O)CN(C)Cc2ccc(C)o2)cc1` (configuration not stated), the cytotoxicity at 10 µM was 18.4%.

As for `Cc1cc(CN(C)C(=O)NCc2ccnc(SC(C)(C)C)c2)no1`, the cytotoxicity at 10 µM is 10.4%.

With `CCc1nc(C2CCCN(C(=O)c3c[nH]c(C(C)C)n3)C2)no1` (configuration not stated), the cytotoxicity at 10 µM is -5.43%.

Take `N#Cc1ccnc(N2CCN(CC(O)c3cc(F)ccc3F)CC2)c1` (configuration not stated): the cytotoxicity at 10 µM was determined as 1.31%.

For `Cc1cccc(CNC(=O)Nc2cc(C(F)(F)F)c[nH]c2=O)n1`, the cytotoxicity at 10 µM turned out to be 0.488%.

As to `O=C(C1CCCN1c1ncnc2ccsc12)N1CCSCC1` (configuration not stated), the cytotoxicity at 10 µM is 3%.

With `CCc1noc(CC)c1CNC(=O)Nc1cccc([S+](C)[O-])c1` (configuration not stated), the cytotoxicity at 10 µM was 13.4%.

Consider `CC1CN(C(=O)c2cc[nH]c(=O)c2)c2ccccc21` (configuration not stated), for which the cytotoxicity at 10 µM worked out at 1.5%.

`CCC1(c2ccc(NS(=O)(=O)c3ccc(Cl)s3)cc2)CCC(=O)NC1=O` (configuration not stated): the cytotoxicity at 10 µM is 13.5%.

`Cc1cc(C(=O)N2CCCN(c3nccs3)CC2)c(C)n1C(C)C`: the cytotoxicity at 10 µM worked out at 9.48%.

For `CC(C)(CO)CCCNC(=O)NC1(c2cccc(F)c2)CC1`, the cytotoxicity at 10 µM was -4.86%.

Consider `COCc1noc(-c2cc(Cl)c3c(c2)OCO3)n1`, for which the cytotoxicity at 10 µM was -4.05%.

Take `Cc1cc(C(C)(O)CNC(=O)CCOCC(C)C)c(C)o1` (configuration not stated): the cytotoxicity at 10 µM was determined as 3.94%.

For `Cc1cc(NC(=O)Cc2ccccc2O)c[nH]c1=O`, the cytotoxicity at 10 µM is -2.38%.

Consider `Cc1nnc(-c2cccc(C#N)c2)n1C1CCN(C2CC2)C1=O` (configuration not stated), for which the cytotoxicity at 10 µM is -11.8%.

In the case of `CCOCC(=O)NCCc1ccc(I)s1`, the cytotoxicity at 10 µM is -4.76%.

For the molecule `CC(CO)(NC(=O)Nc1nnc(C(F)F)s1)C1CC1` (configuration not stated), the cytotoxicity at 10 µM worked out at 9.23%.

For the molecule `CC(=O)N(Cc1ncc(C)o1)C1CCN(CCNC2CCCCC2)C1` (configuration not stated), the cytotoxicity at 10 µM amounted to 15.4%.

For the molecule `CN(Cc1cccc(F)c1)S(=O)(=O)N1CCOCC1`, the cytotoxicity at 10 µM was -1.97%.

Turning to `Cc1ccccc1C1(CNC(=O)NCCc2nnc3n2CCC3)CC1`, the cytotoxicity at 10 µM was determined as 2.48%.

On to `Cc1cccc(CN2CCn3c(COc4ncccn4)nnc3C2)n1`, for which the cytotoxicity at 10 µM is -1.35%.

Turning to `CCC(O)CNC(=O)c1cc(COc2ccc(OC)cc2Cl)[nH]n1` (configuration not stated), the cytotoxicity at 10 µM was -8.09%.

For `COCc1noc(-c2ccc(N(C)Cc3ccc(C)o3)nc2)n1`, the cytotoxicity at 10 µM is -3.7%.

`CCN1CCC(CC(=O)NCCc2nc(C)cc(C)n2)CC1`: the cytotoxicity at 10 µM is -8.06%.

Take `OC1COCCN(Cc2cc(-c3ccccc3OC(F)(F)F)no2)C1` (configuration not stated): the cytotoxicity at 10 µM is -12.7%.

As to `CCc1cnc(NCCCOC2CCCC2)nc1`, the cytotoxicity at 10 µM is -0.0184%.

On to `Cc1nc(N(C)CCCc2nccn2C)c2nc(C)oc2n1`, for which the cytotoxicity at 10 µM worked out at 5.82%.

For `CNc1ccc(C)cc1C(=O)N[C@H]1C[C@H]2CN(C)CCN2C1`, the cytotoxicity at 10 µM is -4.57%.

Consider `COc1ccc(C(C(=O)O)N2CCN(C3CCCC3)CC2)cc1OC` (configuration not stated), for which the cytotoxicity at 10 µM was -17.1%.

In the case of `CCn1c(N)nc2cc(C(=O)NCc3cccc(C)c3C)cnc21`, the cytotoxicity at 10 µM turned out to be 19.7%.

With `Cc1ccc(OCC(O)CNC(=O)C2(c3ccc(F)cc3)CC2)cc1` (configuration not stated), the cytotoxicity at 10 µM turned out to be 0.675%.

For the molecule `CN(Cc1ccc2c(c1)OCO2)C(=O)c1ccc(C2CCCNC2)cc1` (configuration not stated), the cytotoxicity at 10 µM was -11.8%.

As to `COc1ccc(CN2CCCC2)cc1Oc1ccc2c(c1)CC(CN)O2` (configuration not stated), the cytotoxicity at 10 µM was -10.5%.

As for `O=c1cc(N2CCCCC2)cnn1Cc1noc(C2CCCO2)n1` (configuration not stated), the cytotoxicity at 10 µM was -47.1%.

In the case of `COc1cccc2c1OCC(C(=O)N1CCC(N3CCSCC3)CC1)C2` (configuration not stated), the cytotoxicity at 10 µM was 2.24%.

For the molecule `COc1ccccc1C(=O)Nc1ccc(OC2CCN(C)CC2)cc1`, the cytotoxicity at 10 µM was -4.85%.

Turning to `O=C(NCc1ccc2c(c1)CCCO2)c1ccccc1C1CCNC1` (configuration not stated), the cytotoxicity at 10 µM stood at 6.58%.

Consider `COCCN(C)C[C@@H]1CN(c2nnc(C(C)C)s2)C[C@@H]1CO`, for which the cytotoxicity at 10 µM is -2.35%.

Take `COc1cnc(N2CCC(Oc3ccccc3OC)(C(=O)O)CC2)nc1`: the cytotoxicity at 10 µM was -13.5%.

In the case of `CN1C(=O)C(c2ccccc2)CC12CCN(CCOCCO)CC2` (configuration not stated), the cytotoxicity at 10 µM turned out to be 39.8%.

For `O=C(O)CCc1nc2nccc(C(F)(F)F)n2n1`, the cytotoxicity at 10 µM was -1.36%.

As to `Cc1nc(C2CCCN(C(=O)c3ccnc(N(C)C)c3)C2)no1` (configuration not stated), the cytotoxicity at 10 µM is -4.77%.

As to `Cc1ccc(NC2CCN(C(=O)CCc3ccccc3)CC2)nn1`, the cytotoxicity at 10 µM is -10.5%.

As for `Cc1ccc(CN(Cc2nc3c(cnn3C)c(=O)[nH]2)C(C)C)s1`, the cytotoxicity at 10 µM is -5.48%.

On to `Cc1noc(C)c1C(=O)NCc1cccnc1N(C)C`, for which the cytotoxicity at 10 µM is -9.42%.

For `Cc1nnc2n1CCN(Cc1ncc(-c3ccccc3)o1)C2`, the cytotoxicity at 10 µM is -3.78%.

As to `CN(Cc1nccn1C)C1CCCN(Cc2noc(C3CC3)n2)C1` (configuration not stated), the cytotoxicity at 10 µM was -3.54%.

Take `Cc1cc(CN(C)C(=O)NC2CCN(Cc3ccccn3)CC2)no1`: the cytotoxicity at 10 µM was -17.4%.

As for `O=C1CCc2cc(-c3csc(CCN4CCOC4=O)n3)ccc2N1`, the cytotoxicity at 10 µM is -12.2%.

Turning to `CCC(O)CN1CCN(C(=O)c2ccc(N(C)C)nn2)CC1` (configuration not stated), the cytotoxicity at 10 µM is -6.83%.

As to `O=C(CCCn1cncn1)N1CCCC1c1noc(C2CC2)n1` (configuration not stated), the cytotoxicity at 10 µM is -31.5%.

On to `O=C(NCc1ccnc(-n2cccn2)c1)C1CC(=O)N(CC2CC2)C1` (configuration not stated), for which the cytotoxicity at 10 µM turned out to be 5.48%.

Regarding `Cc1nn(C)c(N2CCOCC2)c1CNCc1ccccc1CO`, the cytotoxicity at 10 µM is -13.2%.

Take `CN(CC(=O)N1CCCC1c1cnn(C)c1)c1ccc(Cl)cn1` (configuration not stated): the cytotoxicity at 10 µM is -6.14%.

`Cc1ccc(NC2CCN(C(=O)c3cccc(F)c3F)CC2)nn1`: the cytotoxicity at 10 µM was -4.4%.

With `CCOC1CCCN(C(=O)NCCc2ccn(-c3ccccc3)n2)C1` (configuration not stated), the cytotoxicity at 10 µM came to 3.13%.

`O=C(Nc1cc(F)ccc1OCC1CCCO1)c1ccccn1` (configuration not stated): the cytotoxicity at 10 µM is 2.57%.

On to `CCc1ncc(CN(C)C2CCN(C(C)C)CC2)cn1`, for which the cytotoxicity at 10 µM was -3.91%.

As for `O=C(N1CCCO1)[C@@]12CCO[C@@H]1CCN(Cc1ccccn1)C2`, the cytotoxicity at 10 µM turned out to be 3.98%.

`O=C(N1CCCC1)N1CCO[C@H]2[C@@H](OCc3cccnc3)CC[C@@H]21`: the cytotoxicity at 10 µM was -1.6%.

Take `CN(C)C(=O)COC[C@H]1CC[C@@H]2[C@@H](CCN2Cc2ccccn2)O1`: the cytotoxicity at 10 µM is -18.7%.

For the molecule `CSc1ccc(CNC(c2ccccc2F)c2nccn2C)cc1` (configuration not stated), the cytotoxicity at 10 µM is 1.75%.

For the molecule `CC(=O)N1CCC2(CCCN2Cc2cnn(C)c2)CC1`, the cytotoxicity at 10 µM was -2.27%.

Turning to `COCCN1CCC2(C1)CN(c1ncccn1)C2`, the cytotoxicity at 10 µM came to 10.7%.

For `CC(C)OCCCN(Cc1ccncc1)Cc1cc(F)cc(F)c1`, the cytotoxicity at 10 µM was -25.6%.

On to `CN(C)C(=O)N1CCC2(CC1)CCN(c1ncccn1)C2`, for which the cytotoxicity at 10 µM was -1.05%.

`CC(C)c1nn(C)c(N(C)C)c1CNC1CCc2cc(F)ccc21` (configuration not stated): the cytotoxicity at 10 µM came to 1.93%.

As to `C=c1ccoc1=C1NN=C(CNCCn2cc(C)cn2)O1`, the cytotoxicity at 10 µM is 1.12%.

As for `CC1=C(C#N)C(=O)NC(=O)/C1=C\c1c(C)[nH]n(-c2ccccc2)c1=O`, the cytotoxicity at 10 µM stood at 0.137%.

These data come from ChEMBL document CHEMBL4513216, “Probing the Open Global Health Chemical Diversity Library for Multistage-Active Starting Points for Next-Generation Antimalarials” (ACS Infect Dis, 2020).
